Tests used:
Format in all cases: functional
[1] = Growth inhibition of human HCC2998 cells assessed as cell growth at 10^-6 M incubated for 48 hrs by sulforhodamine B assay; settings: HCC 2998, 48 h, read-out: Activity
How it was run: (§1)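 Cells seeded at 5,000–40,000/well according to doubling time and preincubated 24 h at 37 °C, 5% CO2. Time-zero plates were TCA-fixed. DMSO concentrate was diluted in medium with 50 µg/ml gentamicin to give five concentrations (10-fold or ½ log steps), then exposed 48 h. Cells were TCA-fixed, stained with 0.4% SRB and read at 515 nm. Percent growth was taken against time-zero and control; GI50, TGI and LC50 derived.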

NCI-H23 [2] = test: Growth inhibition of human NCI-H23 cells assessed as cell growth at 10^-4 M incubated for 48 hrs by sulforhodamine B assay; settings: NCI-H23, 48 h, read-out: Activity
NCI-H23 [3] = test: Growth inhibition of human NCI-H23 cells assessed as cell growth at 10 uM incubated for 48 hrs by sulforhodamine B assay; settings: NCI-H23, 48 h, read-out: Activity
MDA-MB-468 = test: Growth inhibition of human MDA-MB-468 cells assessed as cell growth at 10^-7 M incubated for 48 hrs by sulforhodamine B assay; settings: MDA-MB-468, 48 h, read-out: Activity
NCI-H522 = test: Growth inhibition of human NCI-H522 cells incubated for 48 hrs by sulforhodamine B assay; settings: NCI-H522, 48 h
How it was run: (§2)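 Cells were plated at 5,000–40,000 per well according to doubling time and preincubated 24 h at 37 °C in 5% CO2; time-zero plates were then TCA-fixed. Five concentrations (10-fold or ½-log dilutions, DMSO stock) were incubated 48 h. Cells were TCA-fixed, stained with 0.4% SRB and read at 515 nm. GI50 was taken where [(Ti−Tz)/(C−Tz)]×100 = 50.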

NCI-H23 [4] = test: Growth inhibition of human NCI-H23 cells assessed as cell growth at 10^-6 M incubated for 48 hrs by sulforhodamine B assay; settings: NCI-H23, 48 h, read-out: Activity
[5] = Growth inhibition of human HCT15 cells assessed as cell growth at 10^-4 M incubated for 48 hrs by sulforhodamine B assay; settings: HCT-15, 48 h, read-out: Activity; how it was run: as §1
[6] = Growth inhibition of human HOP62 cells assessed as cell growth at 10^-4 M incubated for 48 hrs by sulforhodamine B assay; settings: HOP-62, 48 h, read-out: Activity
CCRF-CEM = test: Growth inhibition of human CCRF-CEM cells assessed as cell growth at 10^-6 M incubated for 48 hrs by sulforhodamine B assay; settings: read-out: Activity
How it was run: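 Leukemia line in the five-dose format: five concentrations from 10-fold or ½-log serial dilutions. Plated at 5,000–40,000 cells per well, preincubated 24 h, then compound added for 48 h at 37 °C, 5% CO₂. Sulforhodamine B absorbance read at 515 nm. Growth is computed against time-zero (Tz) and control (C) readings; GI₅₀ is where [(Ti−Tz)/(C−Tz)]×100 = 50.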

[7] = Growth inhibition of human OVCAR3 cells assessed as cell growth at 10^-4 M incubated for 48 hrs by sulforhodamine B assay; settings: OVCAR-3, 48 h, read-out: Activity
[8] = Growth inhibition of human DU145 cells incubated for 48 hrs by sulforhodamine B assay; settings: DU-145, 48 h; for CC50: read-out: pLC50 (the source's name) (converted); how it was run: as §1
NCI-H23 [9] = test: Growth inhibition of human NCI-H23 cells assessed as cell growth at 10^-8 M incubated for 48 hrs by sulforhodamine B assay; settings: NCI-H23, 48 h, read-out: Activity
[10] = Growth inhibition of human MOLT4 cells incubated for 48 hrs by sulforhodamine B assay; settings: MOLT-4, 48 h; how it was run: as §2
[11] = Growth inhibition of human RXF393 cells assessed as cell growth at 10^-6 M incubated for 48 hrs by sulforhodamine B assay; settings: RXF 393, 48 h, read-out: Activity
NCI-H23 [12] = test: Growth inhibition of human NCI-H23 cells assessed as cell growth at 10^-7 M incubated for 48 hrs by sulforhodamine B assay; settings: NCI-H23, 48 h, read-out: Activity
[13] = Growth inhibition of human COLO205 cells assessed as cell growth at 10 uM incubated for 48 hrs by sulforhodamine B assay; settings: COLO 205, 48 h, read-out: Activity
How it was run: (§3)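 Primary screen at one dose (10 µM) across 60 human cancer cell lines. Readout was growth percent relative to untreated control and time-zero.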

[14] = Growth inhibition of human SF295 cells assessed as cell growth at 10^-8 M incubated for 48 hrs by sulforhodamine B assay; settings: SF-295, 48 h, read-out: Activity
[15] = Growth inhibition of human SNB19 cells assessed as cell growth at 10 uM incubated for 48 hrs by sulforhodamine B assay; settings: SNB-19, 48 h, read-out: Activity
U-251 = test: Growth inhibition of human U251 cells incubated for 48 hrs by sulforhodamine B assay; settings: U-251, 48 h; how it was run: as §2
EKVX = test: Growth inhibition of human EKVX cells assessed as cell growth at 10 uM incubated for 48 hrs by sulforhodamine B assay; settings: read-out: Activity; how it was run: as §3
[16] = Growth inhibition of human SF295 cells assessed as cell growth at 10^-4 M incubated for 48 hrs by sulforhodamine B assay; settings: SF-295, 48 h, read-out: Activity
NCI-H460 = test: Growth inhibition of human NCI-H460 cells incubated for 48 hrs by sulforhodamine B assay; settings: NCI-H460, 48 h; how it was run: as §2
[17] = Growth inhibition of human HCC2998 cells assessed as cell growth at 10 uM incubated for 48 hrs by sulforhodamine B assay; settings: HCC 2998, 48 h, read-out: Activity; how it was run: as §3
SK-MEL-5 = test: Growth inhibition of human SK-MEL-5 cells assessed as cell growth at 10^-4 M incubated for 48 hrs by sulforhodamine B assay; settings: SK-MEL-5, 48 h, read-out: Activity
SK-MEL-2 = test: Growth inhibition of human SK-MEL-2 cells assessed as cell growth at 10^-5 M incubated for 48 hrs by sulforhodamine B assay; settings: SK-MEL-2, 48 h, read-out: Activity
[18] = Growth inhibition of human HCT116 cells assessed as cell growth at 10^-4 M incubated for 48 hrs by sulforhodamine B assay; settings: HCT-116, 48 h, read-out: Activity; how it was run: as §1
M14 = test: Growth inhibition of human M14 cells assessed as cell growth at 10 uM incubated for 48 hrs by sulforhodamine B assay; settings: M14, 48 h, read-out: Activity
[19] = read-out: LC50 (the source's name)
[20] = read-out: pLC50 (the source's name) (converted)

Clc1ccc(-c2nc(Nc3ccc(-c4nc5ccccc5[nH]4)cc3)nc(N3CCOCC3)n2)cc1
growth at 1 µM [1]: 15%
growth at 100 µM (NCI-H23 [2]): -27%
growth at 10 µM (NCI-H23 [3]): -83.4%
growth at 0.1 µM (MDA-MB-468): 112%
GI50 (NCI-H522; read-out: GI50): 1500 nM
TGI (NCI-H522; read-out: TGI): 3190 nM
GI50 (NCI-H522; read-out: pGI50 (converted)): 1510 nM
TGI (NCI-H522; read-out: pTGI (converted)): 3160 nM
growth at 1 µM (NCI-H23 [4]): 85%
growth at 100 µM [5]: -10%
growth at 100 µM [6]: -26%
growth at 1 µM (CCRF-CEM): -19%
growth at 100 µM [7]: -71%
LC50 (50% net cell kill) [8]: 4330 nM
GI50 ([8]; read-out: GI50): 452 nM
TGI ([8]; read-out: TGI): 1640 nM
GI50 ([8]; read-out: pGI50 (converted)): 447 nM
CC50 [8]: 4370 nM
TGI ([8]; read-out: pTGI (converted)): 1660 nM
growth at 0.01 µM (NCI-H23 [9]): 97%
GI50 ([10]; read-out: GI50): 217 nM
TGI ([10]; read-out: TGI): 573 nM
GI50 ([10]; read-out: pGI50 (converted)): 219 nM
TGI ([10]; read-out: pTGI (converted)): 575 nM
growth at 1 µM [11]: -56%
growth at 0.1 µM (NCI-H23 [12]): 92%
growth at 10 µM [13]: -68.4%
growth at 0.01 µM [14]: 97%
growth at 10 µM [15]: -81.2%
GI50 (U-251; read-out: GI50): 215 nM
TGI (U-251; read-out: TGI): 442 nM
GI50 (U-251; read-out: pGI50 (converted)): 214 nM
TGI (U-251; read-out: pTGI (converted)): 447 nM
growth at 10 µM (EKVX): -91.3%
growth at 100 µM [16]: -10%
GI50 (NCI-H460; read-out: GI50): 222 nM
TGI (NCI-H460; read-out: TGI): 491 nM
GI50 (NCI-H460; read-out: pGI50 (converted)): 224 nM
TGI (NCI-H460; read-out: pTGI (converted)): 490 nM
growth at 10 µM [17]: -89.9%
growth at 100 µM (SK-MEL-5): -51%
growth at 10 µM (SK-MEL-2): -87%
growth at 100 µM [18]: -34%
growth at 10 µM (M14): -82.6%

c1ccc2[nH]c(-c3ccc(Nc4nc(N5CCCCC5)nc(N5CCOCC5)n4)cc3)nc2c1
growth at 1 µM [1]: 105%
growth at 100 µM (NCI-H23 [2]): -26%
growth at 10 µM (NCI-H23 [3]): 19.7%
growth at 0.1 µM (MDA-MB-468): 100%
GI50 (NCI-H522; read-out: GI50): 2360 nM
CC50 (NCI-H522; [19]): > 100000 nM
TGI (NCI-H522; read-out: TGI): 6220 nM
GI50 (NCI-H522; read-out: pGI50 (converted)): 2340 nM
CC50 (NCI-H522; [20]): > 100000 nM
TGI (NCI-H522; read-out: pTGI (converted)): 6170 nM
growth at 1 µM (NCI-H23 [4]): 91%
growth at 100 µM [5]: -22%
growth at 100 µM [6]: -55%
growth at 1 µM (CCRF-CEM): 100%
growth at 100 µM [7]: -49%
LC50 (50% net cell kill) [8]: > 100000 nM
GI50 ([8]; read-out: GI50): 4280 nM
TGI ([8]; read-out: TGI): > 100000 nM
GI50 ([8]; read-out: pGI50 (converted)): 4270 nM
CC50 [8]: > 100000 nM
TGI ([8]; read-out: pTGI (converted)): > 100000 nM
growth at 0.01 µM (NCI-H23 [9]): 98%
GI50 ([10]; read-out: GI50): 2730 nM
CC50 [10, 19]: > 100000 nM
TGI ([10]; read-out: TGI): 7890 nM
GI50 ([10]; read-out: pGI50 (converted)): 2750 nM
CC50 [10, 20]: > 100000 nM
TGI ([10]; read-out: pTGI (converted)): 7940 nM
growth at 1 µM [11]: 46%
growth at 0.1 µM (NCI-H23 [12]): 93%
growth at 10 µM [13]: -61.3%
growth at 0.01 µM [14]: 94%
growth at 10 µM [15]: 10.4%
GI50 (U-251; read-out: GI50): 2180 nM
CC50 (U-251; [19]): 76800 nM
TGI (U-251; read-out: TGI): 10000 nM
GI50 (U-251; read-out: pGI50 (converted)): 2190 nM
CC50 (U-251; [20]): 77600 nM
TGI (U-251; read-out: pTGI (converted)): 10000 nM
growth at 10 µM (EKVX): 27.7%
growth at 100 µM [16]: -56%
GI50 (NCI-H460; read-out: GI50): 2440 nM
CC50 (NCI-H460; [19]): > 100000 nM
TGI (NCI-H460; read-out: TGI): 6180 nM
GI50 (NCI-H460; read-out: pGI50 (converted)): 2450 nM
CC50 (NCI-H460; [20]): > 100000 nM
TGI (NCI-H460; read-out: pTGI (converted)): 6170 nM
growth at 10 µM [17]: -1.07%
growth at 100 µM (SK-MEL-5): -95%
growth at 10 µM (SK-MEL-2): -38%
growth at 100 µM [18]: -75%
growth at 10 µM (M14): -24.5%
